FLuc inh counter = Photinus pyralis luciferase inhibition counter-screen; ATPLite firefly luciferase biochemical luminescence, 10 min; inhibition, % at 10 µM; actives 1.5% (n = 200,000); AID 1006;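 active = inhibition above about 50% when tested at 10 µM, limit read from the data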
Target sequence (P08659 whole entry, looked up): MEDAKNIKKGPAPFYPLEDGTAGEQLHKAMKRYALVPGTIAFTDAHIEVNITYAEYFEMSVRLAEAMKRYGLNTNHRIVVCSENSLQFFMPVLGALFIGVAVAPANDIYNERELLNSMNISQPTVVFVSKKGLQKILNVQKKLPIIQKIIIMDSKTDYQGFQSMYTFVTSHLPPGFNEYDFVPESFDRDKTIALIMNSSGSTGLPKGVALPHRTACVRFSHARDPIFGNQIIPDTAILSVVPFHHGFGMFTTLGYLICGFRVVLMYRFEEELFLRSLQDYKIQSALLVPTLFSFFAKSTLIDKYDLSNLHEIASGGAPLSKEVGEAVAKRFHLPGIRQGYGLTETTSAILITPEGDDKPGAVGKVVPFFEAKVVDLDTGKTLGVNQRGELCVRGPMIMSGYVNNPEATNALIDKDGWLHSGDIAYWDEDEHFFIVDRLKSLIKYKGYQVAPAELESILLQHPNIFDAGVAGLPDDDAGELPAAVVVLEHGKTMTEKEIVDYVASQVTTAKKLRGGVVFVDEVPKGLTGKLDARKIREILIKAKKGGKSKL
NF-kB neuron act = NF-kB expression increase, human neuronal cells | NF-kB reporter expression; hits give high values | fold change at 12.5 µM | actives 1.6% (n = 190,000) | AID 1239; in the data active = fold change above about 3.3
STAT1 activator = increases IFN-gamma driven STAT1 reporter signal; NIH 3T3 STAT1-luciferase reporter, luminescence; 100% = IFN-gamma alone, no compound; activation (% of control), % at 5.5 µM; actives 2.6% (n = 200,000); AID 932;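 active = activation above the screen-wide mean activation plus 3 SD, cut at about 130% in these data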;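 also: raw ratio to IFN-gamma control signal so 100% means no change and 0% no light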
APP 5'UTR act = APP 5'UTR luciferase reporter activation. SH-SY5Y APP 5'UTR luciferase reporter, luminescence; zero percent = DMSO vehicle wells. activation, % at 2 µM. actives 1% (n = 190,000). AID 1276;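 active = activation above a set limit, based on mean plus 3 SD of controls, cut at about 140% in these data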
FLuc stim CS = affects firefly luciferase, flagging false hits in luciferase stimulation screens | P08659 | ATPlite luciferase biochemical, luminescence, 10 min; 0 = ATP-free wells, 1 = DMSO control | activation factor at 10 µM | 200,000 tested, under 10 active;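 active = luciferase activation factor, scaled between plate controls, of at least 2 with compound at 10 µM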
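System: luciferase plus luciferin reagent, cell-free; medium: PBS as buffer for the ATP substrate; dosing: test compounds dosed from 2 mM stocks in 100% DMSO; timing: 10 min post-reagent at room temperature; measured by: luminescence measurement of luciferase light output; evaluation: luciferase activation, seen as luminescence increase over controls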
* marks the source's active call; other numbers are inactive results; . = not tested or not shown. In the library only some 4.1% were active in any assay of this set; here they are far more common.

SMILES	FLuc inh counter	NF-kB neuron act	STAT1 activator	APP 5'UTR act	FLuc stim CS
c1ccc2c(CCNc3ncnc4nc[nH]c34)c[nH]c2c1	2	0.76	101	5	1
CC1CCN(CCCOc2ccc(OCc3ccccc3)cc2)CC1	-6	5.1*	109	7	1.1
O=C(O)C(=O)/C(=C\c1ccc(Cl)cc1)c1ccc2ccccc2n1	-2	1.1	130*	86	1
CC(=O)Nc1ccc(NC(=O)Nc2ccc3c(c2)N(C)C(=O)CS3)cc1	7	0.95	102	-1	0.9
Cn1c(NC(=O)c2cccc(C(F)(F)F)c2)cc(=O)n(C)c1=O	-4	1	101	-8	1
COc1ccc(C(=O)Nc2cc3c(oc2=O)CCCC3=O)cc1	4	1.2	138*	10	1
CCc1ccc(OCc2nc(-c3ccccn3)no2)c(Br)c1	55*	3.2	100	181*	0.5
COc1ccc(C(=O)Nc2cccc(C)c2)cc1	77*	6*	138*	142*	0.2
COc1cccc(/C=C/C(=O)OCC(=O)NCc2ccco2)c1OC	0	1.1	109	11	1
c1coc(CNc2ncnc3sc4c(c23)CCCCC4)c1	-3	0.75	100	-1	1
COc1ccc2nc3ccccc3nc2c1	20	2.1	144*	45	0.8
O=C(Nc1ccc(NC(=O)c2ccco2)cc1)c1ccc2c(c1)OCCO2	8	0.76	84	-34	0.9
O=C(Nc1ccn(Cc2ccccc2)n1)c1ccc(F)cc1	50*	1.1	138*	68	0.5
N#Cc1cc2c(nc1SCc1ccncc1)CCC2	2	1.6	138*	48	1
O=C1N/C(=C\c2ccccc2)c2ccccc21	15	1.6	112	39	0.8
C/C(=N\OC(=O)NC(C)C)c1sc(-c2ccccc2)nc1C	-5	1.7	117	82	1.1
COc1ccc2nc(NC(=O)c3ccc4ncsc4c3)sc2c1	36	1.6	142*	116	0.6
COc1ccc(C(=O)NCCC2=CCCCC2)cc1OC	-6	1.9	117	35	1.1
CC(C)(C)c1csc(NC(=O)c2ccc(Cl)s2)n1	0	3.6*	137*	87	1
CCCCOc1ccc(C(=O)Oc2ccc(C)nc2)cc1	2	1	92	11	1
CCOc1cccc(CNc2ccc(O)cc2)c1OCc1ccc(Cl)cc1	-2	0.93	102	15	1
OCCN1CN=C(Nc2nc3ccccc3o2)NC1	-2	1.2	103	-13	1
Cc1csc(NC(=O)c2cc3c(s2)CCC3)n1	79*	9.8*	118	105	0.2
CN(C)C(=O)CSc1cccc2cccnc12	-6	5.1*	105	-11	1.1
O=C1CCCC(O)=C1N=Nc1cccc(C(=O)O)c1	1	1.3	90	45	1
SMILES	FLuc inh counter	NF-kB neuron act	STAT1 activator	APP 5'UTR act	FLuc stim CS
CSCCC(NC(=O)c1cccc([N+](=O)[O-])c1)c1nc2ccccc2[nH]1 (stereo not drawn)	-9	0.67	97	0	1.1
CCOC(=O)c1sc(NC(=O)c2ccc(C)o2)nc1C	69*	3.2	123	85	0.3
COc1ccc2oc(=Nc3cc(F)ccc3F)c(C(N)=O)cc2c1	-4	1.1	131*	-13	1
CC(C)C(=O)N1CCN(c2ccc(NC(=O)COc3ccccc3[N+](=O)[O-])cc2)CC1	-9	1.1	73	1	1.1
Cc1nc2ccccc2nc(C)c1=NO	0	1.2	138*	52	1
CC(=O)CSc1ccc(-c2nc3cc(C)c(C)cc3[nH]2)cn1	85*	0.57	20	31	0.1
CS(=O)(=O)c1ccc(Cl)c(NC(=O)Cc2c(Cl)cccc2Cl)c1	-4	1.2	95	-17	1
Cc1cc(C(=O)COC(=O)c2ccc[nH]c2=O)c(C)n1-c1ccccc1	91*	0.9	68	131	0.1
COc1ccccc1N/C=C/c1onc(C)c1[N+](=O)[O-]	59*	1.5	29	142*	0.4
c1ccc2c(c1)nnn2-c1ncnc2sccc12	15	2.1	134*	16	0.8
CC(C)Sc1nnc(Nc2ccccc2)s1	21	1.1	138*	71	0.8
CC(C)NC(=S)N/N=C/c1ccc2c(c1)OCCO2	76*	1.8	104	24	0.2
Cc1cc(NC(=O)c2ccc([N+](=O)[O-])o2)ccc1NC(=O)c1ccco1	1	5.1*	101	-79	1
C/C(=N\NC(=O)c1ccccc1)c1ccc(NC(=O)c2cccs2)cc1	-1	1.3	136*	79	1
C/C(=C\C(=O)O)C(=O)Nc1nccs1	1	1	101	-5	1
Cn1c(C(=O)Nc2ccccc2)cc2sccc21	18	1.6	112	32	0.8
O=C(N/N=C/c1cn(-c2ccccc2)nc1-c1cc2ccccc2o1)c1ccccc1Br	6	1.9	120	188*	0.9
CCOC(=O)C1=C(C)Nc2nnnn2C1c1ccccc1Cl (stereo not drawn)	-3	1.2	96	.	1
CN(C)c1ccc(N/C=C/C(=O)c2ccc(F)cc2)cc1	58*	4.6*	120	67	0.4
CCOC(=O)C1CN(S(C)(=O)=O)c2cc(CC(=O)OC)ccc2O1 (stereo not drawn)	8	1.1	107	-3	0.9
CC(C)Sc1nc2sc(-c3ccccc3)cc2c(=O)n1N	-5	1.2	107	20	1.1
Fc1ccccc1NC(=S)N1CCC(c2ccccc2)C1 (stereo not drawn)	15	2.5	146*	61	0.8
O=[N+]([O-])c1ccc2nc(-c3ccccc3)[nH]c2c1	27	1.3	141*	109	0.7
COc1ccc(NC(=O)Nc2cccnc2)cc1	58*	1.6	111	4	0.4
O=C(Nc1ncccn1)c1ccc([N+](=O)[O-])cc1	0	1.1	108	3	1
SMILES	FLuc inh counter	NF-kB neuron act	STAT1 activator	APP 5'UTR act	FLuc stim CS
O=C(COc1ccccc1C(=O)c1cnn(-c2ccccc2)c1)Nc1ccccc1	74*	1.4	120	31	0.3
O=C(NCCC1=CCCCC1)c1cc(-c2ccncc2)nc2ccccc12	-2	0.93	95	-28	1
Cc1ccc2nc(-c3ccccc3O)c(Nc3ccc4c(c3)OCCO4)n2c1	-6	1.2	100	7	1.1
COc1cc(/C=C2\SC(=Nc3ccc(O)cc3)NC2=O)cc(OC)c1O	-2	1.2	95	-7	1
Cc1ccc(C)c(S(=O)(=O)N2CCN(c3ncccn3)CC2)c1	-1	4.8*	82	-9	1
COc1cccc(C(=O)Nc2cccc(SC)c2)c1	33	2.7	129*	83	0.7
Cc1cc(C)nc(NS(=O)(=O)c2ccc(NC(=O)C3COc4ccccc4O3)cc2)n1 (stereo not drawn)	-5	1.2	101	20	1
O=C(CSCc1ccc(Cl)cc1)Nc1ccc(-c2nnc(-c3ccccc3)o2)cc1	-1	0.95	99	26	1

From PubChem
